Assay results published in ChEMBL document CHEMBL1629483, “Synthesis of novel chiral Δ2-isoxazoline derivatives related to ABT-418 and estimation of their affinity at neuronal nicotinic acetylcholine receptor subtypes” (Eur J Med Chem, 2010).

Experiments:
[1] = biological target: Neuronal acetylcholine receptor subunit alpha-7 (Rattus norvegicus, UniProt Q05941); assay: Displacement of [125I]-alpha-Bungarotoxin from alpha7 nAChR rat cortical membranes by gamma counting; assay type: cell membranes, Membrane
Chain of Neuronal acetylcholine receptor subunit alpha-7 (Q05941 whole entry): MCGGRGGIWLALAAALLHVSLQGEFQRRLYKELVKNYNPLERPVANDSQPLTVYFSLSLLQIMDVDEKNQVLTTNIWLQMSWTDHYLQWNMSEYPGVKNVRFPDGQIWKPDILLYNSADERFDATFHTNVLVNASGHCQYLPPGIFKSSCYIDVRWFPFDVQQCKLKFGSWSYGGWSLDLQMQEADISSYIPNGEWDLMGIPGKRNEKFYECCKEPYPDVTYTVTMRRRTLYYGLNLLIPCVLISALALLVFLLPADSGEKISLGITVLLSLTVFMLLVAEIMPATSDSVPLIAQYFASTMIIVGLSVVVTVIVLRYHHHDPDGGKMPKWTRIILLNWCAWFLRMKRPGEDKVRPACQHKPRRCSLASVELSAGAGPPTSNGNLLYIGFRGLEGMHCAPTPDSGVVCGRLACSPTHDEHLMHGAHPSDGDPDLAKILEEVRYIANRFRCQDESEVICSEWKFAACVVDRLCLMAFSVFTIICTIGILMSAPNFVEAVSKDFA
Summary of the method: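 Rat cortex membranes, prepared by twice-repeated homogenisation and high-speed centrifugation, were pre-incubated with compound for 30 min at r.t. Filtered on PEI-soaked GF/C filters and gamma counted. Ki from three independent competition experiments, fitted together with three saturation experiments by non-linear least squares (LIGAND).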

[2] = biological target: T1, Muscarinic acetylcholine receptor M4 (Homo sapiens) (UniProt P08173); assay: Displacement of [3H]quinuclidinyl benzylate from human muscarinic M4 receptor expressed in CHO cells at 10 uM; assay type: cell-based
T1 sequence (whole entry): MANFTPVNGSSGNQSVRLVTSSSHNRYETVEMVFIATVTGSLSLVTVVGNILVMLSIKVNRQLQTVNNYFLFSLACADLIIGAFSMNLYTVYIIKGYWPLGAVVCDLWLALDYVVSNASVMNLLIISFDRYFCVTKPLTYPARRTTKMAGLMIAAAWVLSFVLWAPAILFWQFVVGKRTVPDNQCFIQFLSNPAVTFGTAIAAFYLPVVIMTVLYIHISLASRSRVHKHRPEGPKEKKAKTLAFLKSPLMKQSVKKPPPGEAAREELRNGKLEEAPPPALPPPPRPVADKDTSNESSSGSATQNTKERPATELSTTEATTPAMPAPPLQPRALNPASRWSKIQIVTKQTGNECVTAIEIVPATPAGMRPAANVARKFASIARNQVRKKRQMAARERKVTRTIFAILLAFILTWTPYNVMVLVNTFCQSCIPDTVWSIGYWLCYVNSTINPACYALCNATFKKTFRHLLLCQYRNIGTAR

[3] = biological target: T2, Muscarinic acetylcholine receptor M2 (Homo sapiens) (UniProt P08172); assay: Displacement of [3H]quinuclidinyl benzylate from human muscarinic M2 receptor expressed in CHO cells at 10 uM; assay type: cell-based
T2 sequence (whole entry): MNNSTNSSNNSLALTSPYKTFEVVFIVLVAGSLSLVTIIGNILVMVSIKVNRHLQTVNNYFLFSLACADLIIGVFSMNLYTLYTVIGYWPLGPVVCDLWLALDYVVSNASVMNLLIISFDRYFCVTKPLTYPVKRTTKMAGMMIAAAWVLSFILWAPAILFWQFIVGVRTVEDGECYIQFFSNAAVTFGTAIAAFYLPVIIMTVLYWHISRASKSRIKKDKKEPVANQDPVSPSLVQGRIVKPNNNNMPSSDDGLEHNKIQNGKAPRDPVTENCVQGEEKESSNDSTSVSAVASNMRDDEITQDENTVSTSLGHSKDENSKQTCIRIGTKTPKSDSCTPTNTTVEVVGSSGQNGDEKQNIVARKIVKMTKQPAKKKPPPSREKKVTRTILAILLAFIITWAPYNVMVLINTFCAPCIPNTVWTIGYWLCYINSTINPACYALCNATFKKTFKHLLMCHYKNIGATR
Summary of the method: (§1)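 Single-concentration preliminary screen on membranes of transfected CHO cells expressing human M2 or M5 receptors, labelled with [3H]quinuclidinyl benzylate. Read-out was percent inhibition of radioligand binding.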

[4] = biological target: T3, Muscarinic acetylcholine receptor M1 (Homo sapiens) (UniProt P11229); assay: Displacement of [3H]quinuclidinyl benzylate from human muscarinic M1 receptor expressed in CHO cells at 10 uM; assay type: cell-based
T3 sequence (whole entry): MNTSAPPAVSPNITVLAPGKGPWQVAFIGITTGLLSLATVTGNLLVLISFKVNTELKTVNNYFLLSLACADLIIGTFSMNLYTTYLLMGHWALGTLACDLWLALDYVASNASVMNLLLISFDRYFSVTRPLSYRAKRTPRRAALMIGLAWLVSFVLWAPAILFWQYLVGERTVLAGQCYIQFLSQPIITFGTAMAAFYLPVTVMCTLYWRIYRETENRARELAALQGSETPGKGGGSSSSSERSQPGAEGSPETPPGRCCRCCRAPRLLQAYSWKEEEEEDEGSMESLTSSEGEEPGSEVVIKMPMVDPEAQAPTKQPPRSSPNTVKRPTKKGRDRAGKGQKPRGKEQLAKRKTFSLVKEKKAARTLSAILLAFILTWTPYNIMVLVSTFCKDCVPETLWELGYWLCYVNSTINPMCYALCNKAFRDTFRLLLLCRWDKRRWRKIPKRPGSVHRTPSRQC

[5] = biological target: Muscarinic acetylcholine receptor M3 (Homo sapiens) (UniProt P20309); assay: Displacement of [3H]quinuclidinyl benzylate from human muscarinic M3 receptor expressed in CHO cells at 10 uM; assay type: cell-based
Chain of Muscarinic acetylcholine receptor M3 (Homo sapiens) (P20309 whole entry, looked up): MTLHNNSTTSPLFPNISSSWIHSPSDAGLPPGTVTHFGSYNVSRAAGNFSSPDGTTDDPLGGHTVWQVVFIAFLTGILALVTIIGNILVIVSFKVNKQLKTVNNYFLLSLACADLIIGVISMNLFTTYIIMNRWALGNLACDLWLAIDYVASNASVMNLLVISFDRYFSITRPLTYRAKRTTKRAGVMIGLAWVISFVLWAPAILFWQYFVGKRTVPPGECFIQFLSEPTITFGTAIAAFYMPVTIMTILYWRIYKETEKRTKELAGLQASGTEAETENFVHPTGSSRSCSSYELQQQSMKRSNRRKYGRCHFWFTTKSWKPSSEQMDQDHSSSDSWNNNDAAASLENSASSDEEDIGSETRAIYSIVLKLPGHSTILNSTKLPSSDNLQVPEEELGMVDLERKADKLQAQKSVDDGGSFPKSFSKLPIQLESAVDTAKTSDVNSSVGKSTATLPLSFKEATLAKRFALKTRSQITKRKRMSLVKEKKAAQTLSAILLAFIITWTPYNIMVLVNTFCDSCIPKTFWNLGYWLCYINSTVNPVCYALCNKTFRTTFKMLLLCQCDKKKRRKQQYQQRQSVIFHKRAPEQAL

[6] = biological target: Neuronal acetylcholine receptor; alpha4/beta2 (Rattus norvegicus, UniProt P09483+P12390); assay: Displacement of [3H]epibatidine from alpha4beta2 nAChR in rat cortical membranes by beta counting; assay type: cell membranes, Membrane
Chain of Neuronal acetylcholine receptor; alpha4/beta2 (P09483 whole entry): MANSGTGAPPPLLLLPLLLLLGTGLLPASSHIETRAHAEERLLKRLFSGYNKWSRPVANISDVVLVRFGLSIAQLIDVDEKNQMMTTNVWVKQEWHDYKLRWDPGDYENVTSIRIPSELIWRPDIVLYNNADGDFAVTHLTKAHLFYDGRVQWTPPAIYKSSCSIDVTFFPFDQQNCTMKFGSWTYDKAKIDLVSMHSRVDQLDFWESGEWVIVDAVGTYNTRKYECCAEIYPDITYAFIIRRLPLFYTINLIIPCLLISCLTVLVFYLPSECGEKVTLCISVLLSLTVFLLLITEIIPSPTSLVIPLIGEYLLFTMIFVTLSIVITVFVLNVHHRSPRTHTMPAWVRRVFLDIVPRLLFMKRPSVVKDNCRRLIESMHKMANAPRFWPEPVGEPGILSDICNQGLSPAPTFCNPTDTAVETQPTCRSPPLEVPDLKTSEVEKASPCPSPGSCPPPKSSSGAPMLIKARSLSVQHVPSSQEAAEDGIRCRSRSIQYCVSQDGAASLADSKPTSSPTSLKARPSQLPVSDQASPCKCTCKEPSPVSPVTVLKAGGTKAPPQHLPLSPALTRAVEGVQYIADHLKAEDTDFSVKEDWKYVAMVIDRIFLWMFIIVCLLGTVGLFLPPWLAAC
Chain of Neuronal acetylcholine receptor; alpha4/beta2 (P12390 whole entry): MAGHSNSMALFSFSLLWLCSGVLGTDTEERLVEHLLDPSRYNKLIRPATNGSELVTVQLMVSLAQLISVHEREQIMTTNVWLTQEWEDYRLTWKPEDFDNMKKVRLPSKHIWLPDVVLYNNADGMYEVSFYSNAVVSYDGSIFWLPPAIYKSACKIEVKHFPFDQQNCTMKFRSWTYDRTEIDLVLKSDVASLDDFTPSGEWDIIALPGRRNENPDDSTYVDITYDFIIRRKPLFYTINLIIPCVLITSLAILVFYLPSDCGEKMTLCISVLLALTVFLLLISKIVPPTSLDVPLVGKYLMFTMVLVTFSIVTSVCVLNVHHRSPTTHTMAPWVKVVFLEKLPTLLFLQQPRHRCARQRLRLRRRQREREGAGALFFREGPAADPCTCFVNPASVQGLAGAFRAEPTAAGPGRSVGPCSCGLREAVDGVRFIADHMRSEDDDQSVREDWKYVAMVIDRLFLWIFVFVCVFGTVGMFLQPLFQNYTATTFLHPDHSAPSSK
Summary of the method: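 Rat cortex membranes were washed twice by homogenisation in pH 7.4 phosphate/1 M NaCl/EDTA/EGTA/PMSF buffer and 60,000g spins, then resuspended in pH 7 Tris buffer. Nonspecific binding used 100 nM epibatidine. Filtered on PEI-soaked GF/C. Ki from three independent competition curves (LIGAND).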

[7] = biological target: T4, Muscarinic acetylcholine receptor M5 (Homo sapiens) (UniProt P08912); assay: Displacement of [3H]quinuclidinyl benzylate from human muscarinic M5 receptor expressed in CHO cells at 10 uM; assay type: cell-based; summary of the method: as §1
T4 sequence (whole entry): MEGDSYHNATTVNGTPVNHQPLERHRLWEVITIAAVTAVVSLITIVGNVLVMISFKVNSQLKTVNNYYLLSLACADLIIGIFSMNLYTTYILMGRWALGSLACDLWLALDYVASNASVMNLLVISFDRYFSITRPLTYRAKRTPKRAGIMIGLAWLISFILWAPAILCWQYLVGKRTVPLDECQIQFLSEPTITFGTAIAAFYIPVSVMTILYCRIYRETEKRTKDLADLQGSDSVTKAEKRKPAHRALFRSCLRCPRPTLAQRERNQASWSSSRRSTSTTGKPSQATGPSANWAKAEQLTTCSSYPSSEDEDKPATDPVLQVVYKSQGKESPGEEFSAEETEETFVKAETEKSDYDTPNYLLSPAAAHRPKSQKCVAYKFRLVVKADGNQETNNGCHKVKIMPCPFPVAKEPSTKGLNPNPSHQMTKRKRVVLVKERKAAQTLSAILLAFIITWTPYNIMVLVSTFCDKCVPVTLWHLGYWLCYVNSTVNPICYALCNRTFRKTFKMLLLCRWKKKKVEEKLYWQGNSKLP

Row | SMILES | Ki [1] | Activity [2] | Activity [3] | Activity [4] | Activity [5] | Ki [6] | Activity [7]
1 | BrC1=NO[C@@H]([C@@H]2CCCN2)C1 | 35 µM | < 50% | < 50% | < 50% | < 50% | 4.2 µM | < 50%
2 | COC1=NO[C@@H]([C@@H]2CCCN2C)C1 | 2.9 µM | < 50% | < 50% | < 50% | < 50% | 10.3 µM | < 50%
3 | CC1=NO[C@H]([C@@H]2CCCN2)C1 | 0.44 µM | < 50% | < 50% | < 50% | < 50% | 5.1 µM | < 50%
4 | CC1=NO[C@@H]([C@@H]2CCCN2C)C1 | 325 µM | < 50% | < 50% | < 50% | < 50% | 12 µM | < 50%
5 | COC1=NO[C@H]([C@@H]2CCCN2)C1 | 11.3 µM | < 50% | < 50% | < 50% | < 50% | 50 µM | < 50%
6 | CC(C)(C)OC1=NO[C@H]([C@@H]2CCCN2)C1 | > 500 µM | < 50% | < 50% | < 50% | < 50% | 184 µM | < 50%
7 | CC1=NO[C@@H]([C@@H]2CCCN2)C1 | 40 µM | < 50% | < 50% | < 50% | < 50% | 18 µM | < 50%
8 | COC1=NO[C@@H]([C@@H]2CCCN2)C1 | 277 µM | < 50% | < 50% | < 50% | < 50% | 28 µM | < 50%
9 | CN1CCC[C@H]1[C@H]1CC(Br)=NO1 | 43 µM | < 50% | < 50% | < 50% | < 50% | 3.8 µM | < 50%
